Test results reported in ChEMBL document CHEMBL1789904, “Imaging of Plasmodium liver stages to drive next-generation antimalarial drug discovery” (Science, 2011).

System: Plasmodium yoelii
Experiment: NOVARTIS: Antimalarial liver stage activity measured as reduction in Plasmodium yoelii schizont area in HepG2-A16-CD81 cells by immuno-fluorescence, and median schizont size at 10uM compound concentration
Assay type: functional, organism-based
Details: for IC50: Plasmodium yoelii, HepG2-A16-CD81
In short: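 Host and parasite nuclei stained with Hoechst 33342, parasites with αPyHSP70 antibody; 25 images per well by high-content imaging; median parasite (schizont) area measured by automated image analysis, ~50 schizonts per experiment, two or more independent experiments.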

## CN1CCN(c2ccc(Nc3c4ccccc4nc4ccccc34)cc2)CC1
  Schizont size: 45.82 um
  IC50: 547 nM

## O=C(Nc1ccc(C(F)(F)F)cc1)c1ccc(NCCCN2CCCCCC2)c([N+](=O)[O-])c1
  Schizont size: 74.21 um
  IC50: 450 nM

## COc1cccc(C(=O)NC(c2ccccc2OC)c2cc(Cl)c3cccnc3c2O)c1 (stereo unspecified)
  Schizont size: 20.25 um
  IC50: 544 nM

## c1ccc2cc3c(N4CCN(CCN5CCN(c6ccnc7cc8ccccc8cc67)CC5)CC4)ccnc3cc2c1
  Schizont size: 135.69 um
  IC50: 2910 nM

## COc1ccc2nc(C)cc(Nc3ccc(Cl)c(Cl)c3)c2c1
  Schizont size: 39.25 um
  IC50: 438 nM

## O=C(c1cccs1)N1CCN(c2ccc([N+](=O)[O-])c(NC3CC3)c2)CC1
  Schizont size: 83.6 um
  IC50: 692 nM

## CCc1ccccc1N=C1c2c(cccc2[N+](=O)[O-])C(=O)C1C(C)=O (stereo unspecified)
  Schizont size: 83.4 um
  IC50: 2030 nM

## CCOC(=O)c1c(NC(C)=O)sc2c1CCN(C(C)C)C2
  Schizont size: 93.21 um
  IC50: 3010 nM

## O=C(c1cccc(Cl)c1)N1CCN(c2ccc([N+](=O)[O-])c(NC3CC3)c2)CC1
  Schizont size: 102.71 um
  IC50: 3200 nM

## Oc1cccc(Nc2nc(NCC3CCCO3)c3ccccc3n2)c1 (stereo unspecified)
  Schizont size: 74.32 um
  IC50: 1040 nM

## COc1ccc2nc(-c3ccccc3)cc(NCCN(C)C)c2c1
  Schizont size: 69.1 um
  IC50: 570 nM

## c1ccc2c(NCCc3c[nH]cn3)c3ccccc3nc2c1
  Schizont size: 110.22 um
  IC50: 706 nM

## CCOC(=O)C1=C(c2ccccc2)N=c2sc(=Cc3cc(C)n(-c4ccc(F)cc4)c3C)c(=O)n2C1c1cccc(OC)c1OC (stereo unspecified)
  Schizont size: 106.25 um
  IC50: 2450 nM

## COc1cc(C(=O)N2N=C(c3c(-c4ccccc4)c4cc(Br)ccc4[nH]c3=O)CC2c2cccc([N+](=O)[O-])c2)cc(OC)c1OC (stereo unspecified)
  Schizont size: 29.43 um
  IC50: 435 nM

## CCCN(CCC)CCCNc1ccc(C(=O)Nc2ccc(C)c(F)c2)cc1[N+](=O)[O-]
  Schizont size: 83.5 um
  IC50: 646 nM

## Cc1cc(OC(C)C(=O)N2CCc3ccccc32)ccc1Cl (stereo unspecified)
  Schizont size: 59.6 um
  IC50: 776 nM

## Oc1c(C(Nc2ccccn2)c2cccc(Cl)c2Cl)ccc2cccnc12 (stereo unspecified)
  Schizont size: 23.8 um
  IC50: 402 nM

## O=C(Nc1ccc(-c2nc3cc(NC(=O)c4ccc(Br)o4)ccc3[nH]2)cc1)c1ccc(Br)o1
  Schizont size: 101.14 um
  IC50: 812 nM

## c1ccc(Nc2ccnc(Nc3ccccc3)n2)cc1
  Schizont size: 92.37 um
  IC50: 1480 nM

## CCOc1ccc(Nc2cc(=O)oc3ccccc23)cc1
  Schizont size: 43.94 um
  IC50: 502 nM

## COc1ccc(Nc2cc(C)nc(NCc3ccccc3)n2)cc1
  Schizont size: 57.82 um
  IC50: 636 nM

## CCN(CC)CCN(Cc1cc2ccc(C)cc2[nH]c1=O)C(=S)NC(C)c1ccccc1 (stereo unspecified)
  Schizont size: 66.17 um
  IC50: 883 nM

## COC(=O)C1=C(C)NC2=C(C(=O)CC(c3ccccc3Cl)C2)C1c1ccc([N+](=O)[O-])cc1 (stereo unspecified)
  Schizont size: 61.06 um
  IC50: 842 nM

## COc1ccc(C2CC(=O)C3=C(C2)NC(C)=C(C(=O)OC(C)C)C3c2cccc(C)c2)cc1OC (stereo unspecified)
  Schizont size: 90.91 um
  IC50: 1840 nM

## Cc1cc(Nc2cccc(F)c2)nc(NCc2ccccc2)n1
  Schizont size: 73.06 um
  IC50: 1110 nM

## O=c1c2c([nH]c3ccccc13)CCCCCC2
  Schizont size: 42.48 um
  IC50: 727 nM

## CC(C)c1nc(N2CCN(C(=O)Nc3ccccc3)CC2)c(C#N)c2c1COC(C)(C)C2
  Schizont size: 82.25 um
  IC50: 1020 nM

## COc1cccc(NC(=O)c2ccc(NCCCN3CC(C)CC(C)C3)c([N+](=O)[O-])c2)c1 (stereo unspecified)
  Schizont size: 87.57 um
  IC50: 437 nM

## Cc1ccc(Nc2nc3c(N)nnc(N)c3nc2Nc2ccc(C)cc2)cc1
  Schizont size: 50.31 um
  IC50: 488 nM

## CCCCC(=O)NC(c1cccc([N+](=O)[O-])c1)c1ccc2cccnc2c1O (stereo unspecified)
  Schizont size: 23.69 um
  IC50: 449 nM

## Br.O=C(Cn1ccc(=NCc2ccccc2)cc1)c1ccc(I)cc1
  Schizont size: 44.99 um
  IC50: 825 nM

## COc1ccc(C2CC(=O)C3=C(C2)NC(C)=C(C(=O)OC2CCCC2)C3c2cccc(C)c2)cc1OC (stereo unspecified)
  Schizont size: 66.8 um
  IC50: 779 nM

## c1ccc(OCCOc2ccc(Nc3c4ccccc4nc4ccccc34)cc2)cc1
  Schizont size: 41.33 um
  IC50: 559 nM

## CC(=O)N1c2ccc(C)cc2C(C)(c2ccccc2)CC1(C)C (stereo unspecified)
  Schizont size: 105.42 um
  IC50: 1250 nM

## CCOc1ccc2[nH]c(=O)c(CN(CCN(CC)CC)C(=S)NCCCN(CC)CC)cc2c1
  Schizont size: 120.76 um
  IC50: 2170 nM

## CCCCCCCCn1c(C)[n+](CC)c2cc(C(=O)OCC)ccc21.[I-]
  Schizont size: 63.77 um
  IC50: 990 nM

## FC(F)(F)c1ccccc1NC(=S)N1CCCN(c2nc3ccc(Cl)cc3s2)CC1
  Schizont size: 91.85 um
  IC50: 1620 nM

## Cc1ccc(-c2cn3c([n+]2-c2ccccc2)SCC3)cc1.[Br-]
  Schizont size: 62.52 um
  IC50: 1090 nM

## Cl.Fc1ccccc1Nc1nc(NCc2ccccc2)c2ccccc2n1
  Schizont size: 37.58 um
  IC50: 690 nM

## C=CC[N+]1(CC#Cc2cccc3ccccc23)CCCCC1.[Br-]
  Schizont size: 80.06 um
  IC50: 908 nM

## CCCCCCOc1ccc(C(C)=NNC2=NCCN2)cc1[N+](=O)[O-]
  Schizont size: 60.96 um
  IC50: 784 nM

## CCCCCCCC[n+]1c(C)n(C)c2cc(Cl)c(Cl)cc21.[I-]
  Schizont size: 40.39 um
  IC50: 419 nM

## Brc1ccc(-c2cn3c([n+]2-c2ccccc2)SCC3)cc1.[Br-]
  Schizont size: 78.7 um
  IC50: 828 nM

## CCN(CC)c1ccc(NC(=O)c2cccs2)cc1
  Schizont size: 54.07 um
  IC50: 396 nM

## O=C(c1ccc([N+](=O)[O-])cc1)c1ccc(Cl)c(Cl)c1
  Schizont size: 109.39 um
  IC50: 1640 nM

## CCC(=O)NC(c1ccccc1Cl)c1cc(Cl)c2cccnc2c1O (stereo unspecified)
  Schizont size: 55.11 um
  IC50: 1010 nM

## Nc1cccc(C(=O)Nc2ccc(Oc3cccc(Oc4ccc(NC(=O)c5cccc(N)c5)cc4)c3)cc2)c1
  Schizont size: 90.81 um
  IC50: 1760 nM

## O=[N+]([O-])c1cc(C(F)(F)F)ccc1N1CCCN(C(=S)Nc2ccccc2)CC1
  Schizont size: 93.73 um
  IC50: 2230 nM

## COC(=O)c1c(-c2c(Cl)cccc2Cl)noc1NC(=O)NN1CCCCC1
  Schizont size: 75.67 um
  IC50: 647 nM

## CN(C)CCCN(Cc1cc2cc3c(cc2[nH]c1=O)OCO3)C(=S)Nc1cccc(Cl)c1
  Schizont size: 60.22 um
  IC50: 818 nM

## COc1ccc(C(NC(=O)c2cccnc2)c2cc(Cl)c3cccnc3c2O)cc1 (stereo unspecified)
  Schizont size: 21.08 um
  IC50: 542 nM

## CCCCOc1ccc(N(C(C)=O)C2=C(N3CCOCC3)C(=O)c3ccccc3C2=O)cc1
  Schizont size: 74.84 um
  IC50: 1790 nM

## CCN(CC)CCCN(Cc1cc2ccc(C)cc2[nH]c1=O)C(=S)Nc1cccc(Cl)c1
  Schizont size: 58.76 um
  IC50: 448 nM

## CSc1nnc(-c2cccc([N+](=O)[O-])c2)n1Cc1ccccc1
  Schizont size: 97.38 um
  IC50: 2510 nM

## CC(=O)N(C1=C(N2CCOCC2)C(=O)c2ccccc2C1=O)c1ccc(I)cc1
  Schizont size: 50.1 um
  IC50: 602 nM

## CC(C)NCC(O)Cn1c2ccc(Cl)cc2c2cc(Cl)ccc21 (stereo unspecified)
  Schizont size: 88.41 um
  IC50: 2970 nM

## CN(C)c1cc[n+](CC(=O)Nc2ccc(Cl)cc2)cc1.[Cl-]
  Schizont size: 69.62 um
  IC50: 584 nM

## Cc1ccnc(NC(c2ccc3ccccc3c2)c2ccc3cccnc3c2O)c1 (stereo unspecified)
  Schizont size: 26.72 um
  IC50: 556 nM

## CCOC(=O)C1=C(C)NC2=C(C(=O)C(C(=O)OCC)C(c3ccccc3OC)C2)C1c1cc(OC)c(OC)c(OC)c1 (stereo unspecified)
  Schizont size: 103.54 um
  IC50: 509 nM

## CCc1cc2c(cc1-c1csc(NC(=N)N)n1)C(C)(C)CCC2(C)C
  Schizont size: 92.27 um
  IC50: 2900 nM

## CC(=O)N(C1=C(N2CCOCC2)C(=O)c2ccccc2C1=O)c1cccc(Cl)c1
  Schizont size: 43.73 um
  IC50: 744 nM

## CCOc1ccc(Nc2nc(NCc3ccccc3)c3ccccc3n2)cc1.Cl
  Schizont size: 23.69 um
  IC50: 480 nM

## Cc1ccc(Nc2cc(C)nc(NCc3ccccc3)n2)c(C)c1
  Schizont size: 89.14 um
  IC50: 1300 nM

## O=C(Nc1ccc(Oc2cccc(Oc3ccc(NC(=O)c4ccc(Br)o4)cc3)c2)cc1)c1ccc(Br)o1
  Schizont size: 18.79 um
  IC50: 433 nM

## CCCCc1c(C)nc2c(OC)cccc2c1O
  Schizont size: 42.59 um
  IC50: 561 nM

## CCOC(=O)c1cnc2ccc(OC)cc2c1Cl
  Schizont size: 31 um
  IC50: 410 nM

## Cc1cccc(-c2cc3nc(C)c(C)c(O)n3n2)c1
  Schizont size: 67.43 um
  IC50: 1100 nM

## CCCCCc1c(C)c(C#N)c2nc3ccccc3n2c1NCCN(CC)CC
  Schizont size: 74 um
  IC50: 702 nM

## COc1ccc(C2Sc3ccccc3N=C3C2=C(O)c2ccccc23)cc1 (stereo unspecified)
  Schizont size: 39.14 um
  IC50: 706 nM

## Cl.Nc1ccc(N2CCCCCC2)cc1
  Schizont size: 77.66 um
  IC50: 1950 nM

## Cc1ncc(CCCCN(C)C)c2c1[nH]c1ccccc12
  Schizont size: 132.56 um
  IC50: 2770 nM

## O=c1c2c([nH]c3ccccc13)CCCC2
  Schizont size: 39.45 um
  IC50: 500 nM

## CCOC(=O)CN(N=O)C1=C(N2CC2)C(=O)c2ccccc2C1=O
  Schizont size: 35.8 um
  IC50: 480 nM

## CCC[n+]1cccc2ccc3cccnc3c21
  Schizont size: 43.42 um
  IC50: 903 nM

## Cc1cn2c3ccccc3n(CCN3CCCC3)c2n1
  Schizont size: 126.09 um
  IC50: 1070 nM

## N#Cc1ccc(NC(=O)NC2CC3CCCC(C2)N3CCc2ccccc2)cc1 (stereo unspecified)
  Schizont size: 62 um
  IC50: 497 nM

## CC(=O)Nc1nc(C)c(-c2csc(Nc3ccc(C)cc3)n2)s1
  Schizont size: 104.48 um
  IC50: 1890 nM

## O=C(c1cnsn1)N1CCCC(COc2cccc(CN3CCC(Cc4ccccc4)CC3)c2)C1 (stereo unspecified)
  Schizont size: 69.41 um
  IC50: 609 nM
